Laboratory results from ChEMBL document CHEMBL1156002, “Synthesis, Raman, FT-IR, NMR spectroscopic characterization, antimicrobial activity, cytotoxicity and DNA binding of new mixed aza-oxo-thia macrocyclic compounds” (2009).
In brackets after ≈: the same amount, converted by molar mass. Activity calls are given as the source filed them. The calls are words filed in the database; no cut-off is given here.

Experiments:
[1] = tested on: Mycolicibacterium smegmatis; experiment: Antibacterial activity against Mycobacterium smegmatis CCM 2067 after 24 hrs by agar disk diffusion assay; assay type: functional
How it was run: (§1)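 Disk diffusion with sterile 6 mm discs loaded with DMSO solutions of the test agents and placed on inoculated agar. Bacteria were pre-grown in Nutrient Broth at 30 °C for 24 h, and plates were incubated at 35 °C for 24 h. Each plate carried a reference antibiotic disc matched to the organism, and a DMSO-only solvent control was run.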

[2] = tested on: A549; experiment: Cytotoxicity against human A549 cells assessed as cell viability at 0.1 uM after 48 hrs by MTT assay; assay type: functional; settings: A549, 48 h, read-out: Activity
How it was run: (§2)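 Cells were seeded at 3.10³–5.10³ per well in RPMI 1640 with 10% FBS, 4 mM L-glutamine and penicillin/streptomycin, then held 24 h at 37 °C under 5% CO₂. Ligands (DMSO, final 0.5% v/v) were added at 0.1–100 for 24 or 48 h. MTT was added for 4 h and dissolved in 50% DMF/5% SDS. A570 was read, and cytotoxicity was calculated as 100×(OD treated/OD untreated).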

[3] = tested on: Calf thymus DNA; experiment: Binding affinity to calf thymus DNA assessed as change in electromagnetic spectrum at 500 uM by UV-vis spectroscopy; assay type: nucleic-acid assay; settings: Bos taurus
How it was run: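 CT-DNA was prepared in ddH₂O and judged protein-free by an A260/A280 ratio of 1.8:1. UV–visible absorption spectra of the DNA solution were recorded without ligand and with increasing ligand amounts.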

[4] = tested on: Micrococcus luteus; experiment: Antibacterial activity against Micrococcus luteus La 2971 after 24 hrs by broth micro dilution method; assay type: functional; settings: La 2971, 24 h
[5] = tested on: A549; experiment: Cytotoxicity against human A549 cells assessed as cell viability at 10 uM after 48 hrs by MTT assay; assay type: functional; settings: A549, 48 h, read-out: Activity; how it was run: as §2
[6] = tested on: Proteus vulgaris; experiment: Antibacterial activity against Proteus vulgaris ATCC 8427 after 24 hrs by broth micro dilution method; assay type: functional; settings: ATCC 8427, 24 h
[7] = Cytotoxicity against human 23132/87 cells assessed as cell viability at 0.1 uM after 48 hrs by MTT assay; assay type: functional; settings: 23132-87, 48 h, read-out: Activity; how it was run: as §2
[8] = Cytotoxicity against human 23132/87 cells assessed as cell viability at 0.1 uM after 24 hrs by MTT assay; assay type: functional; settings: 23132-87, 24 h, read-out: Activity; how it was run: as §2
[9] = tested on: Klebsiella pneumoniae; experiment: Antibacterial activity against Klebsiella pneumoniae UC57 after 24 hrs by agar disk diffusion assay; assay type: functional; how it was run: as §1
[10] = tested on: Debaryomyces hansenii; experiment: Antifungal activity against Debaryomyces hansenii DSM 70238 after 24 hrs by broth micro dilution method; assay type: functional; settings: DSM 70238, 24 h
How it was run: (§3)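 Broth microdilution was run in cation-adjusted Mueller Hinton Broth. Compounds were dissolved in DMSO at 2 mg mL^-1 and serially diluted two-fold. Yeast precultures were grown in Malt Extract Broth for 48 h. The final inoculum was about 10⁶ cfu mL^-1, and plates were incubated at 37 °C for 24 h. The MIC was read from this series.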

[11] = tested on: Listeria monocytogenes; experiment: Antibacterial activity against Listeria monocytogenes ATCC 15313 after 24 hrs by broth micro dilution method; assay type: functional; settings: ATCC 15313, 24 h
[12] = tested on: A549; experiment: Cytotoxicity against human A549 cells assessed as cell viability at 100 uM after 24 hrs by MTT assay; assay type: functional; settings: A549, 24 h, read-out: Activity; how it was run: as §2
[13] = Cytotoxicity against human 23132/87 cells assessed as cell viability at 100 uM after 48 hrs by MTT assay; assay type: functional; settings: 23132-87, 48 h, read-out: Activity; how it was run: as §2
[14] = tested on: Kluyveromyces marxianus; experiment: Antifungal activity against Kluyveromyces fragilis NRRL 2415 after 72 hrs by agar disk diffusion assay; assay type: functional
How it was run: (§4)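 Sterile 6 mm paper discs were loaded with ligand solution freshly prepared in DMSO and placed on inoculated agar. The inoculum came from broth cultures: bacteria in Nutrient Broth at 30 °C for 24 h, yeasts in Malt Extract Broth for 48 h. Plates were incubated at 35 °C for 24 h (bacteria) or 25 °C for 72 h (yeasts). A DMSO solvent control and a reference antibiotic disc were included on each plate.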

[15] = tested on: Rhodotorula mucilaginosa; experiment: Antifungal activity against Rhodotorula rubra DSM 70403 after 24 hrs by broth micro dilution method; assay type: functional; settings: DSM 70403, 24 h; how it was run: as §3
[16] = tested on: A549; experiment: Cytotoxicity against human A549 cells assessed as cell viability at 0.1 uM after 24 hrs by MTT assay; assay type: functional; settings: A549, 24 h, read-out: Activity; how it was run: as §2
[17] = tested on: A549; experiment: Cytotoxicity against human A549 cells assessed as cell viability at 1 uM after 48 hrs by MTT assay; assay type: functional; settings: A549, 48 h, read-out: Activity; how it was run: as §2
[18] = tested on: Debaryomyces hansenii; experiment: Antifungal activity against Debaryomyces hansenii DSM 70238 after 72 hrs by agar disk diffusion assay; assay type: functional; how it was run: as §4
[19] = tested on: A549; experiment: Induction of apoptosis in human A549 cells assessed as DNA fragmentation at 100 uM after 24 hrs by DNA fragmentation assay; assay type: functional, cell-based
How it was run: (§5)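 10 × 10⁴ cells were seeded in 6-well plates and treated with ligand for 24 h. Cells were then collected and washed in PBS, and DNA was extracted with a kit. Extracts were run on 1.5% agarose alongside a 100 bp marker, an untreated control and DMSO-treated controls, and ladders were visualized under UV.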

[20] = Cytotoxicity against human 23132/87 cells assessed as cell viability at 1 uM after 48 hrs by MTT assay; assay type: functional; settings: 23132-87, 48 h, read-out: Activity; how it was run: as §2
[21] = tested on: Hanseniaspora guilliermondii; experiment: Antifungal activity against Hanseniaspora guilliermondii DSM 3432 after 72 hrs by agar disk diffusion assay; assay type: functional; how it was run: as §4
[22] = tested on: Candida albicans; experiment: Antifungal activity against Candida albicans ATCC 10231 after 24 hrs by broth micro dilution method; assay type: functional; settings: ATCC 10231, 24 h; how it was run: as §3
[23] = tested on: 23132-87; experiment: Induction of apoptosis in human 23132/87 cells assessed as DNA fragmentation at 100 uM after 24 hrs by DNA fragmentation assay; assay type: functional, cell-based; how it was run: as §5
[24] = tested on: A549; experiment: Cytotoxicity against human A549 cells assessed as cell viability at 1 uM after 24 hrs by MTT assay; assay type: functional; settings: A549, 24 h, read-out: Activity; how it was run: as §2
[25] = tested on: Staphylococcus aureus; experiment: Antibacterial activity against Staphylococcus aureus ATCC 6538 after 24 hrs by broth micro dilution method; assay type: functional; settings: ATCC 6538, 24 h
[26] = tested on: Pseudomonas aeruginosa; experiment: Antibacterial activity against Pseudomonas aeruginosa ATCC 27853 after 24 hrs by agar disk diffusion assay; assay type: functional; how it was run: as §1
[27] = tested on: Klebsiella pneumoniae; experiment: Antibacterial activity against Klebsiella pneumoniae UC57 after 24 hrs by broth micro dilution method; assay type: functional; settings: UC57, 24 h
[28] = tested on: Kluyveromyces marxianus; experiment: Antifungal activity against Kluyveromyces fragilis NRRL 2415 after 24 hrs by broth micro dilution method; assay type: functional; settings: NRRL 2415, 24 h; how it was run: as §3
[29] = tested on: A549; experiment: Cytotoxicity against human A549 cells assessed as cell viability at 10 uM after 24 hrs by MTT assay; assay type: functional; settings: A549, 24 h, read-out: Activity; how it was run: as §2
[30] = tested on: Escherichia coli; experiment: Antibacterial activity against Escherichia coli ATCC 11230 after 24 hrs by agar disk diffusion assay; assay type: functional; how it was run: as §1
[31] = tested on: Bacillus cereus; experiment: Antibacterial activity against Bacillus cereus ATCC 7064 after 24 hrs by agar disk diffusion assay; assay type: functional; how it was run: as §1
[32] = tested on: Staphylococcus aureus; experiment: Antibacterial activity against Staphylococcus aureus ATCC 6538 after 24 hrs by agar disk diffusion assay; assay type: functional; how it was run: as §1
[33] = tested on: Candida albicans; experiment: Antifungal activity against Candida albicans ATCC 10231 after 72 hrs by agar disk diffusion assay; assay type: functional; how it was run: as §4
[34] = tested on: A549; experiment: Induction of apoptosis in human A549 cells assessed as change in nuclear appearance at 100 uM after 24 hrs by hoechst nuclear staining; assay type: functional, cell-based
How it was run: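 Cells grown in 6-well plates were treated for 24 h, washed three times in PBS and fixed in ice-cold methanol for 10 min. They were stained with Hoechst 33258 for 5 min, destained in double-distilled water for 5 min and examined by fluorescence microscopy. Untreated and DMSO-treated cells served as controls.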

Activity [3]	MIC [4] [µg/mL]	MIC [6] [µg/mL]	MIC [10] [µg/mL]	MIC [11] [µg/mL]	MIC [15] [µg/mL]	SMILES	inhibition zone (IZ) [1] [mm]	viability at 0.1 µM [2] [%]	viability at 10 µM [5] [%]	viability at 0.1 µM [7] [%]	viability at 0.1 µM [8] [%]	inhibition zone (IZ) [9] [mm]	viability at 100 µM [12] [%]	viability at 100 µM [13] [%]	inhibition zone (IZ) [14] [mm]	viability at 0.1 µM [16] [%]	viability at 1 µM [17] [%]	inhibition zone (IZ) [18] [mm]	Activity [19]	viability at 1 µM [20] [%]	other results
inactive	12.5 (≈ 20.7 µM)	12.5 (≈ 20.7 µM)	3.12 (≈ 5.19 µM)	25 (≈ 41.5 µM)	6.25 (≈ 10.4 µM)	O=C1CSCC(=O)Nc2nc(nc(-c3ccccc3)n2)NC(=O)CSCC(=O)Nc2nc(nc(-c3ccccc3)n2)N1	10	> 86	> 86	> 86	> 86	13	> 86	> 86	15	> 86	> 86	18	inactive	> 86	inhibition zone (IZ) [21]: 20 mm; MIC [22]: 6.25 µg/mL (≈ 10.4 µM); Activity [23]: inactive; viability at 1 µM [24]: > 86%; MIC [25]: 12.5 µg/mL (≈ 20.7 µM); inhibition zone (IZ) [26]: 9 mm; MIC [27]: 12.5 µg/mL (≈ 20.7 µM); MIC [28]: 6.25 µg/mL (≈ 10.4 µM); viability at 10 µM [29]: > 86%; inhibition zone (IZ) [30]: 10 mm; inhibition zone (IZ) [31]: 14 mm; inhibition zone (IZ) [32]: 12 mm; inhibition zone (IZ) [33]: 16 mm; Activity [34]: inactive
inactive	3.12 (≈ 4.69 µM)	25 (≈ 37.5 µM)	1.56 (≈ 2.34 µM)	25 (≈ 37.5 µM)	3.12 (≈ 4.69 µM)	O=C1CSSCC(=O)Nc2nc(nc(-c3ccccc3)n2)NC(=O)CSSCC(=O)Nc2nc(nc(-c3ccccc3)n2)N1	10	> 86	> 86	> 86	> 86	15	> 86	> 86	19	> 86	> 86	21	inactive	> 86	inhibition zone (IZ) [21]: 20 mm; MIC [22]: 3.12 µg/mL (≈ 4.69 µM); Activity [23]: inactive; viability at 1 µM [24]: > 86%; MIC [25]: 12.5 µg/mL (≈ 18.7 µM); inhibition zone (IZ) [26]: 11 mm; MIC [27]: 6.25 µg/mL (≈ 9.37 µM); MIC [28]: 1.56 µg/mL (≈ 2.34 µM); viability at 10 µM [29]: > 86%; inhibition zone (IZ) [30]: 10 mm; inhibition zone (IZ) [31]: 17 mm; inhibition zone (IZ) [32]: 14 mm; inhibition zone (IZ) [33]: 19 mm; Activity [34]: inactive
